In ChEMBL document CHEMBL3098054, “The synthesis of novel taxoids for oral administration” (Bioorg Med Chem, 2014):
pIC50: −log10 of the molar value.

Columns and labels:
MDR1 [1] = assay: Efflux ratio of apparent permeability from basolateral to apical side over apical to basolateral side in MDCK cells expressing MDR1 at 5 uM after 90 mins; type: ADME, cell-based, Canis lupus familiaris; details: dog
Procedure, shortened: (§1)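 MDCK-MDR1 monolayers grown on polycarbonate filter Transwells, confluent 5 days after seeding, TEER >1000 Ω·cm² before use. MDCK-WT cells plated at 5.0 × 10⁴ cells/well and used after 6 days at TEER >200 Ω·cm². Transport run at 37 °C in HBSS pH 7.4 for 90 min, in both directions. Lucifer yellow permeability and TEER change served as monolayer integrity checks. Efflux ratio = Papp(B–A)/Papp(A–B).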

[2] = Efflux ratio of apparent permeability from basolateral to apical side over apical to basolateral side in wild-type MDCK cells at 5 uM after 90 mins; type: ADME, cell-based, Canis lupus familiaris; details: dog; procedure, shortened: as §1
MCF7 [3] = assay: Cytotoxicity against human MCF7 cells after 72 hrs by MTT assay; type: functional, cell-based; details: MCF7, 72 h
Procedure, shortened: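 MCF-7 cells exposed to compound for 72 h and read by MTT. At least six replicate wells per assay, run on three separate occasions. IC₅₀ given as mean with standard deviation.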

[4] = molecular target: ATP-dependent translocase ABCB1 (Homo sapiens, UniProt P08183); assay: Inhibition of MDR1 (unknown origin) expressed in MDCK cells at 10 uM after 90 mins; type: ADME, cell-based; details: 1.5 h
ATP-dependent translocase ABCB1, sequence (P08183 whole entry): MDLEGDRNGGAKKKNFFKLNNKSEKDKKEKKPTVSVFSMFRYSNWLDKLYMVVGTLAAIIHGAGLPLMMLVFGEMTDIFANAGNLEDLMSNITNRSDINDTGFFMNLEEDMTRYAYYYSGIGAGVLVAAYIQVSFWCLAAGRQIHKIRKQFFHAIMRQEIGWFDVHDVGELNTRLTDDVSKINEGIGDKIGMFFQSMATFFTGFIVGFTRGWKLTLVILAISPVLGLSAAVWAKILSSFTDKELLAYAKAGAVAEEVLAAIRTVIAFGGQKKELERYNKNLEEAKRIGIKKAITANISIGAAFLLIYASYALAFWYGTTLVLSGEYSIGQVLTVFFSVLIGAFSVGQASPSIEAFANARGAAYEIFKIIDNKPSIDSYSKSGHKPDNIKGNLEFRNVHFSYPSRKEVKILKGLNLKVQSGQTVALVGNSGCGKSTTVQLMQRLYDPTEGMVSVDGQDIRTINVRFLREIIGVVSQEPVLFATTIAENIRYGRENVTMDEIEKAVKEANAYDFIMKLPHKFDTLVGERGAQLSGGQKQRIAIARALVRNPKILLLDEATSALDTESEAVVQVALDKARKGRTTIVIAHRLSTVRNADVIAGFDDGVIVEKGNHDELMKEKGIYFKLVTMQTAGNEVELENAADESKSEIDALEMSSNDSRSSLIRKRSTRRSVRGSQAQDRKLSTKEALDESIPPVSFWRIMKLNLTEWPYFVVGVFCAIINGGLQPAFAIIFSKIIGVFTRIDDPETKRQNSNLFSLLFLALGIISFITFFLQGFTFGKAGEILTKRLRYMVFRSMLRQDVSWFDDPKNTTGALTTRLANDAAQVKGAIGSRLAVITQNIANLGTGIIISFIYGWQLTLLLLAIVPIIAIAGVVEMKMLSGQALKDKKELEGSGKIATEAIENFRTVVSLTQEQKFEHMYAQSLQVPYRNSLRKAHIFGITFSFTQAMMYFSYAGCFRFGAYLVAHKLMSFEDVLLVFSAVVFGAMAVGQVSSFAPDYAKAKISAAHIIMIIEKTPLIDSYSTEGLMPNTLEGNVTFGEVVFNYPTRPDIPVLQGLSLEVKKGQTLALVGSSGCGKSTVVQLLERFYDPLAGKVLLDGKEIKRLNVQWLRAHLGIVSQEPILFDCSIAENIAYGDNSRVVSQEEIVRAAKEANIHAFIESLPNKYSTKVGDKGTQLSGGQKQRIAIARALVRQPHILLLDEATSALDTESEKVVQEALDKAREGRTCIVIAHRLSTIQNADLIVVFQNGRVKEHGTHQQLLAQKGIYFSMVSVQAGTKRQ
Procedure, shortened: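 P-gp inhibition measured as digoxin bidirectional transport across MDCK-MDR1 monolayers at 37 °C in HBSS pH 7.4, with test compound present at 10 µM. Read-out is the change in digoxin efflux ratio, Papp(B–A)/Papp(A–B).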

MDR1 [5] = assay: Apparent permeability from basolateral to apical side in MDCK cells expressing MDR1 at 5 uM after 90 mins; type: ADME, cell-based, Canis lupus familiaris; details: dog; procedure, shortened: as §1
MDR1 [6] = assay: Apparent permeability from apical to basolateral side in MDCK cells expressing MDR1 at 5 uM after 90 mins; type: ADME, cell-based, Canis lupus familiaris; details: dog; procedure, shortened: as §1
[7] = (§2) Efflux ratio of apparent permeability from basolateral to apical side over apical to basolateral side in human Caco2 cells at 10 uM after 90 mins by LC-MS/MS analysis; type: ADME, cell-based, Caco-2; details: Caco-2
Procedure, shortened: (§3)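 Caco-2 cells cultured 21 days on 24-well inserts, TEER >250 Ω·cm². Monolayers pre-incubated in HBSS pH 7.4 at 37 °C. Compound added to the donor side at 10 µM, 37 °C, 5% CO₂, 90 min, in the A-to-B and B-to-A directions. Donor and receiver levels measured by LC-MS/MS. Papp calculated from receiver amount, membrane area 0.7 cm², time and initial donor concentration. Efflux ratio = B–A/A–B.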

[8] = (§4) Apparent permeability from basolateral to apical side in human Caco2 cells at 10 uM after 90 mins by LC-MS/MS analysis; type: ADME, cell-based, Caco-2; details: Caco-2
[9] = Apparent permeability from apical to basolateral side in wild-type MDCK cells at 5 uM after 90 mins; type: ADME, cell-based, Canis lupus familiaris; details: dog; procedure, shortened: as §1
[10] = (§5) Apparent permeability from apical to basolateral side in human Caco2 cells at 10 uM after 90 mins by LC-MS/MS analysis; type: ADME, cell-based, Caco-2; details: Caco-2
[11] = Apparent permeability from basolateral to apical side in wild-type MDCK cells at 5 uM after 90 mins; type: ADME, cell-based, Canis lupus familiaris; details: dog; procedure, shortened: as §1
A2780 = assay: Cytotoxicity against human A2780 cells at 1 uM after 72 hrs by MTT assay; type: functional; details: A2780, 72 h, read-out: GI
Procedure, shortened: (§6)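 Cells plated at 2000–5000/well, attached overnight at 37 °C. DMSO stocks (100 mM) serially diluted in medium to a final 1 µM, tested in duplicate wells. Exposure 72 h at 37 °C, 5% CO₂. MTT (5 mg/mL, 10 µL) added for 4 h. Lysis in 10% SDS / 5% isopropanol / 0.012 N HCl, then OD read at 580–680 nm.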

A-375 = assay: Cytotoxicity against human A375 cells at 1 uM after 72 hrs by MTT assay; type: functional; details: A-375, 72 h, read-out: GI
Procedure, shortened: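 Cells plated at 2000–5000/well, attached overnight at 37 °C. DMSO stocks (100 mM) serially diluted in medium to a final 1 µM, tested in duplicate wells. MTT (5 mg/mL, 10 µL) added for 4 h. Lysis in 10% SDS / 5% isopropanol / 0.012 N HCl, then OD read at 580–680 nm.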

MCF7 [12] = assay: Cytotoxicity against human MCF7 cells at 1 uM after 72 hrs by MTT assay; type: functional; details: MCF7, 72 h, read-out: GI; procedure, shortened: as §6
NCI-H460 = assay: Cytotoxicity against human NCI-H460 cells at 1 uM after 72 hrs by MTT assay; type: functional; details: NCI-H460, 72 h, read-out: GI; procedure, shortened: as §6
HT-29 = assay: Cytotoxicity against human HT-29 cells at 1 uM after 72 hrs by MTT assay; type: functional; details: HT-29, 72 h, read-out: GI; procedure, shortened: as §6
HeLa = assay: Cytotoxicity against human HeLa cells at 1 uM after 72 hrs by MTT assay; type: functional; details: read-out: GI; procedure, shortened: as §6
DU-145 = assay: Cytotoxicity against human DU145 cells at 1 uM after 72 hrs by MTT assay; type: functional; details: DU-145, 72 h, read-out: GI; procedure, shortened: as §6
HL-60 = assay: Cytotoxicity against human HL60 cells at 1 uM after 72 hrs by MTT assay; type: functional; details: HL-60, 72 h, read-out: GI; procedure, shortened: as §6
Caco-2 [13] = assay: as §2; type: ADME, cell-based; details: caco-2, 1.5 h, 10 µM; procedure, shortened: as §3
Caco-2 [14] = assay: as §4; type: ADME, cell-based; details: caco-2, 1.5 h, 10 µM
Caco-2 [15] = assay: as §5; type: ADME, cell-based; details: caco-2, 1.5 h, 10 µM

| Compound | efflux ratio at 1.5 h, 5 µM (MDR1 [1]) | efflux ratio at 1.5 h, 5 µM [2] | pIC50 (MCF7 [3]) | inhibition (INH) [4] | Papp B→A at 1.5 h, 5 µM (MDR1 [5]) [×10⁻⁶ cm/s] | Papp A→B at 1.5 h, 5 µM (MDR1 [6]) [×10⁻⁶ cm/s] | efflux ratio at 1.5 h, 10 µM [7] | Papp B→A at 1.5 h, 10 µM [8] [×10⁻⁶ cm/s] | Papp A→B at 1.5 h, 5 µM [9] [×10⁻⁶ cm/s] | Papp A→B at 1.5 h, 10 µM [10] [×10⁻⁶ cm/s] | Papp B→A at 1.5 h, 5 µM [11] [×10⁻⁶ cm/s] | inhibition of growth at 1 µM (A2780) [%] | inhibition of growth at 1 µM (A-375) [%] | inhibition of growth at 1 µM (MCF7 [12]) [%] | inhibition of growth at 1 µM (NCI-H460) [%] | inhibition of growth at 1 µM (HT-29) [%] | inhibition of growth at 1 µM (HeLa) [%] | inhibition of growth at 1 µM (DU-145) [%] | inhibition of growth at 1 µM (HL-60) [%] | further results |
| --- | --- | --- | --- | --- | --- | --- | --- | --- | --- | --- | --- | --- | --- | --- | --- | --- | --- | --- | --- | --- |
| CO[C@H]1C[C@H]2OC[C@@]2(OC(C)=O)[C@H]2[C@H](OC(=O)c3ccccc3)[C@]34OC(=O)O[C@H]3[C@H](OC(=O)[C@H](O)[C@@H](NC(=O)OC(C)(C)C)c3ccccc3)C(C)=C([C@@H](OC(=O)N(C)C)C(=O)[C@]12C)C4(C)C | 10.1 | 2.13 | 8.10 | Active | 6.38 | 0.63 | 2.04 | 33.5 | 1.4 | 16.4 | 2.99 | – | – | – | – | – | – | – | – | – |
| CC(=O)O[C@H]1C(=O)[C@@]2(C)[C@H]([C@H](OC(=O)c3ccccc3)[C@]3(O)C[C@H](OC(=O)[C@H](O)[C@@H](NC(=O)c4ccccc4)c4ccccc4)C(C)=C1C3(C)C)[C@]1(OC(C)=O)CO[C@@H]1C[C@@H]2O [PACLITAXEL] | 334 | 344 | 8.15 | Not Active | 44.1 | 0.13 | 34.4 | 33.4 | 0.09 | 0.97 | 29.8 | – | – | – | – | – | – | – | – | – |
| CO[C@H]1C(=O)[C@]2(C)CC[C@H]3OC[C@@]3(OC(C)=O)[C@H]2[C@H](OC(=O)c2ccccc2)[C@]23OC(=O)O[C@H]2[C@H](OC(=O)[C@H](O)[C@@H](NC(=O)OC(C)(C)C)c2ccccc2)C(C)=C1C3(C)C | – | – | 8.35 | – | – | – | 9.56 | 25.3 | – | 2.64 | – | 96 | 94.4 | 86.3 | 84.7 | 87.3 | 99.9 | 89.1 | 97.7 | – |
| C[C@H]1O[C@@H](O[C@H]2[C@@H](O)C[C@H](O[C@H]3[C@@H](O)C[C@H](O[C@H]4CC[C@@]5(C)[C@H](CC[C@@H]6[C@@H]5C[C@@H](O)[C@]5(C)[C@@H](C7=CC(=O)OC7)CC[C@]65O)C4)O[C@@H]3C)O[C@@H]2C)C[C@H](O)[C@@H]1O [DIGOXIN] | 65.5 | 22.7 | – | – | 12.4 | 0.19 | – | – | 0.35 | – | 8.06 | – | – | – | – | – | – | – | – | – |
| CO[C@H]1C(=O)[C@]2(C)[C@@H](OC(=O)N(C)C)C[C@H]3OC[C@@]3(OC(C)=O)[C@H]2[C@H](OC(=O)c2ccccc2)[C@]2(O)C[C@H](OC(=O)[C@H](O)[C@@H](NC(=O)OC(C)(C)C)c3ccccc3)C(C)=C1C2(C)C | 10.1 | 2.28 | 8.02 | Active | 5.26 | 0.52 | – | – | 1.39 | – | 3.17 | 95.8 | 90.4 | 102 | 86.6 | 89.8 | 103 | 87.5 | 97.8 | Ratio (Caco-2 [13]): 1.73; Papp (Caco-2 [14]): 26 ×10⁻⁶ cm/s; Papp (Caco-2 [15]): 10.6 ×10⁻⁶ cm/s |
| CO[C@H]1C(=O)[C@]2(C)[C@@H](OC(=O)N(C)C)C[C@H]3OC[C@@]3(OC(C)=O)[C@H]2[C@H](OC(=O)c2ccccc2)[C@]2(O)C[C@H](OC(=O)[C@H](O)[C@H](CC(C)C)NC(=O)OC(C)(C)C)C(C)=C1C2(C)C | – | – | 7.88 | – | – | – | – | – | – | – | – | – | – | – | – | – | 102 | – | – | Ratio (Caco-2 [13]): 1.59; Papp (Caco-2 [14]): 30.9 ×10⁻⁶ cm/s; Papp (Caco-2 [15]): 10.7 ×10⁻⁶ cm/s |
| COC(=O)O[C@H]1C[C@H]2OC[C@@]2(OC(C)=O)[C@H]2[C@H](OC(=O)c3ccccc3)[C@]3(O)C[C@H](OC(=O)[C@H](O)[C@@H](NC(=O)OC(C)(C)C)c4ccccc4)C(C)=C([C@@H](OC)C(=O)[C@]12C)C3(C)C | – | – | 8.30 | – | – | – | 5.23 | 38.8 | – | 6.97 | – | 96.4 | 97.4 | 103 | 89.5 | 89.7 | 102 | 88.5 | 97 | – |
